Calls of active or inactive are those of the source. The calls are words filed in the database; no cut-off is given here.
Legend:
Assay type in all cases: functional
Rattus norvegicus [1] = organism: Rattus norvegicus; assay: Residual insulin release from rat pancreatic islets at a concentration of 50 uM
In short: (§1)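 Rat pancreatic islets in groups of 10 were preincubated 30 min at 37 °C in bicarbonate salt medium with 2.8 mM glucose and 0.5% dialyzed albumin, gassed with 95% O2/5% CO2. They were then incubated 90 min at 37 °C with 16.7 mM glucose plus test drug. Insulin was measured by radioimmunoassay against a rat insulin standard and reported as % residual release.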

Rattus norvegicus [2] = organism: Rattus norvegicus; assay: Percentage of residual contractile response at 500 uM from isolated rat aorta
Rattus norvegicus [3] = organism: Rattus norvegicus; assay: Percentage of residual contractile response in isolated rat aorta; +++ indicates that a maximal vasorelaxant activity was observed at 500 uM
Rattus norvegicus [4] = organism: Rattus norvegicus; assay: Effective dose concentration by the compound to give 50% relaxation of KCl induced concentration
In short: (§2)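 Endothelium-denuded transverse aortic rings (3-4 mm) from fed Wistar rats (250-300 g), held at 36 ± 1 °C under 95% O2/5% CO2. After 60 min equilibration they were contracted with 30 mM KCl. At the plateau (1-2 g), drug was added cumulatively until maximal relaxation or 1 mM. Isometric tension was recorded. ED50 was read graphically from each curve. Mean ± sem of 3-12 experiments.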

Rattus norvegicus [5] = organism: Rattus norvegicus; assay: Effective dose to give 50% relaxation of the KCl induced contraction; in short: as §2
Rattus norvegicus [6] = organism: Rattus norvegicus; assay: Percentage residual insulin release by the compound at 10 uM from rat pancreatic islets; in short: as §1
Rattus norvegicus [7] = organism: Rattus norvegicus; assay: Percentage residual insulin release by the compound at 1 uM from rat pancreatic islets; in short: as §1
Rattus norvegicus [8] = organism: Rattus norvegicus; assay: Effective dose to give 50% relaxation of KCl induced concentration; in short: as §2
Rattus norvegicus [9] = organism: Rattus norvegicus; assay: Percentage residual insulin release by the compound at 1(uM from rat pancreatic islets; settings: in the assay text read “10(uM” for “1(uM”; in short: as §1

| SMILES | Residual insulin secretion (Rattus norvegicus [1]) | Residual contractile activity (Rattus norvegicus [2]) | Residual contractile activity (Rattus norvegicus [3]) | further results |
| --- | --- | --- | --- | --- |
| CCC(C)NC1=NS(=O)(=O)c2cnccc2N1C (stereo not given) | 81% | 61% | – | – |
| O=S1(=O)N=C(C2CCCC2)Nc2ccncc21 | 99.3% | – | maximal vasorelaxant activity was observed at 500 uM | ED50 (Rattus norvegicus [4]): 257 µM |
| O=S1(=O)N=C(NN2CCOCC2)Nc2ccncc21 | 98.8% | 93% | – | – |
| CC1=NS(=O)(=O)c2cc(Cl)ccc2N1C | 83.9% | – | – | – |
| CC1=Nc2ccc(Cl)cc2S(=O)(=O)N1 [DIAZOXIDE] | – | – | Active | ED50 (Rattus norvegicus [5]): 21 µM; Residual insulin secretion (Rattus norvegicus [6]): 70% |
| CCCCN(C)C1=NS(=O)(=O)c2cnccc2N1 | 76.1% | 47% | – | – |
| CCNC1=NS(=O)(=O)c2cnccc2N1 | 59.2% | 87% | – | – |
| CC1=NS(=O)(=O)c2cnccc2N1C1CCCCC1 | 87.9% | 52% | – | – |
| CCCC1=NS(=O)(=O)c2cnccc2N1 | 85.1% | 77% | – | – |
| CC(C)NC1=NS(=O)(=O)c2cnccc2N1 | 42.6% | 89% | – | – |
| CC(C)C(C)NC1=NS(=O)(=O)c2cnccc2N1C (stereo not given) | 95.4% | 69% | – | – |
| CCCNC1=NS(=O)(=O)c2cnccc2N1 | – | 88% | – | – |
| CC(NC1=NS(=O)(=O)c2cc(Cl)ccc2N1)C(C)(C)C (stereo not given) | 9.3% | – | maximal vasorelaxant activity was observed at 500 uM | ED50 (Rattus norvegicus [5]): 10 µM; Residual insulin secretion (Rattus norvegicus [6]): 46.9%; Residual insulin secretion (Rattus norvegicus [7]): 87.7% |
| CC(NC1=NS(=O)(=O)c2cnccc2N1)C(C)(C)C (stereo not given) | 10.3% | – | maximal vasorelaxant activity was observed at 500 uM | ED50 (Rattus norvegicus [5]): 104 µM; Residual insulin secretion (Rattus norvegicus [6]): 41%; Residual insulin secretion (Rattus norvegicus [7]): 70% |
| CC1=NS(=O)(=O)c2cnccc2N1C1CCCCCCC1 | 90.6% | – | maximal vasorelaxant activity was observed at 500 uM | ED50 (Rattus norvegicus [8]): 248 µM |
| CC(C)C(C)NC1=NS(=O)(=O)c2cnccc2N1 (stereo not given) | 8.6% | – | Active | ED50 (Rattus norvegicus [5]): 302 µM |
| O=S1(=O)NC(C2CCCC2)=Nc2ccc(Cl)cc21 | 14.1% | – | maximal vasorelaxant activity was observed at 500 uM | ED50 (Rattus norvegicus [4]): 2.8 µM |
| CCCCNC1=NS(=O)(=O)c2cnccc2N1 | – | 74% | – | Residual insulin secretion (Rattus norvegicus [6]): 82% |
| O=S1(=O)N=CNc2ccncc21 | 99.5% | 94% | – | – |

| SMILES | Residual insulin secretion (Rattus norvegicus [1]) | Residual contractile activity (Rattus norvegicus [2]) | Residual contractile activity (Rattus norvegicus [3]) | further results |
| --- | --- | --- | --- | --- |
| CC(C)C1=NS(=O)(=O)c2cnccc2N1 | 79.7% | 71% | – | – |
| CCC(C)NC1=NS(=O)(=O)c2cnccc2N1 (stereo not given) | 9.4% | 34% | – | Residual insulin secretion (Rattus norvegicus [9]): 49% |
| CC(C)CNC1=NS(=O)(=O)c2cnccc2N1 | – | – | maximal vasorelaxant activity was observed at 500 uM | ED50 (Rattus norvegicus [5]): 205 µM |
| CC(C)C(C)NC1=NS(=O)(=O)c2cc(Cl)ccc2N1 (stereo not given) | 11% | – | maximal vasorelaxant activity was observed at 500 uM | ED50 (Rattus norvegicus [5]): 32 µM |
| CN1CCN(C2=NS(=O)(=O)c3cnccc3N2)CC1 | 90.6% | – | maximal vasorelaxant activity was observed at 500 uM | ED50 (Rattus norvegicus [5]): 125 µM |
| O=S1(=O)N=C(C(F)(F)F)Nc2ccncc21 | 90.4% | 96% | – | – |
| CC1=NS(=O)(=O)c2cnccc2N1C(C)C | 68.1% | 86% | – | – |
| CC1=NS(=O)(=O)c2cnccc2N1N1CCOCC1 | 93.5% | 89% | – | – |
| O=S1(=O)N=C(NC2CCCCC2)Nc2ccncc21 | – | 40% | – | – |
| NC1=NS(=O)(=O)c2cnccc2N1 | – | 77% | – | – |
| CC(NC1=NS(=O)(=O)c2cnccc2N1C)C(C)(C)C (stereo not given) | 88.5% | 74% | – | – |
| CC(C)(C)C1=NS(=O)(=O)c2cnccc2N1 | 81.1% | – | maximal vasorelaxant activity was observed at 500 uM | ED50 (Rattus norvegicus [4]): 258 µM |
| CCC(C)NC1=NS(=O)(=O)c2cc(Cl)ccc2N1 (stereo not given) | 5.5% | – | maximal vasorelaxant activity was observed at 500 uM | ED50 (Rattus norvegicus [5]): 25 µM; Residual insulin secretion (Rattus norvegicus [6]): 19.9%; Residual insulin secretion (Rattus norvegicus [7]): 85.4% |
| CC1=NS(=O)(=O)c2cnccc2N1C | 109% | 94% | – | – |
| O=S1(=O)N=C(NC2CCCC2)Nc2ccncc21 | 31.6% | 60% | – | – |
| CC1=NS(=O)(=O)c2cnccc2N1 | 100.4% | 92% | – | – |
| CC1=NS(=O)(=O)c2cnccc2N1N1C2CCCC1CC2 | 71.9% | 53% | – | – |
| CC(C)NC1=NS(=O)(=O)c2cnccc2N1C | 79.4% | 84% | – | – |
| CCC1=NS(=O)(=O)c2cnccc2N1 | 90.2% | 74% | – | – |
